{
  "source": "ChEMBL document CHEMBL1121536",
  "about": "“C(14)-fluorinated prostaglandins: synthesis and biological evaluation of the methyl esters of (+)-14-fluoro-, (+)-15-epi-14-fluoro-, (+)-13(E)-14-fluror-, and (+)-13(E)-15-epi-14-fluoroprostaglandin F2 alpha” (1980)",
  "key": {"Cricetinae gen. sp. [1]": {"test_system": "Cricetinae gen. sp.", "test": "The compound was evaluated for the antifertility activity in hamster at 12.5 ug administered subcutaneously", "type": "functional, Cricetulus griseus", "procedure,_shortened": "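Hamsters were dosed subcutaneously, daily, in groups of ten. The minimum effective dose was the lowest dose per hamster per day giving no pregnancies (no implants) in the group. Potency was derived by comparing each compound's minimum effective dose with that of natural PGF2α.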"}, "Gerbillinae": {"test_system": "Gerbillinae", "test": "The compound was evaluated for the gerbil colon contraction in vitro on colon strips"}, "Cricetinae gen. sp. [2]": {"test_system": "Cricetinae gen. sp.", "test": "The compound was evaluated for the hamster uterine contraction in vitro on uterine strips"}},
  "data": [
    {"smiles": "CCCCC[C@@H](O)/C(F)=C\\[C@@H]1[C@@H](C/C=C\\CCCC(=O)OC)[C@@H](O)C[C@H]1O", "values": [
      {"measurement": "relative potency (PGF2α = 1)", "setting": "Cricetinae gen. sp. [1]", "result": "> 1"},
      {"measurement": "relative potency (PGF2α = 1)", "setting": "Gerbillinae", "result": 0.15},
      {"measurement": "relative potency (PGF2α = 1)", "setting": "Cricetinae gen. sp. [2]", "result": 0.36}
    ]},
    {"smiles": "CCCCC[C@@H](O)/C(F)=C/[C@@H]1[C@@H](C/C=C\\CCCC(=O)OC)[C@@H](O)C[C@H]1O", "values": [
      {"measurement": "relative potency (PGF2α = 1)", "setting": "Cricetinae gen. sp. [1]", "result": 0.5},
      {"measurement": "relative potency (PGF2α = 1)", "setting": "Gerbillinae", "result": 0.0034},
      {"measurement": "relative potency (PGF2α = 1)", "setting": "Cricetinae gen. sp. [2]", "result": 0.025}
    ]},
    {"smiles": "CCCCC[C@H](O)/C(F)=C/[C@@H]1[C@@H](C/C=C\\CCCC(=O)OC)[C@@H](O)C[C@H]1O", "values": [
      {"measurement": "relative potency (PGF2α = 1)", "setting": "Cricetinae gen. sp. [1]", "result": "< 0.5"},
      {"measurement": "relative potency (PGF2α = 1)", "setting": "Gerbillinae", "result": 0.023},
      {"measurement": "relative potency (PGF2α = 1)", "setting": "Cricetinae gen. sp. [2]", "result": 0.263}
    ]},
    {"smiles": "CCCCC[C@H](O)/C(F)=C\\[C@@H]1[C@@H](C/C=C\\CCCC(=O)OC)[C@@H](O)C[C@H]1O", "values": [
      {"measurement": "relative potency (PGF2α = 1)", "setting": "Cricetinae gen. sp. [1]", "result": "< 0.1"},
      {"measurement": "relative potency (PGF2α = 1)", "setting": "Gerbillinae", "result": 0.002},
      {"measurement": "relative potency (PGF2α = 1)", "setting": "Cricetinae gen. sp. [2]", "result": 0.0002}
    ]},
    {"smiles": "CCCCC[C@H](O)/C=C/[C@@]1(F)[C@H](O)C[C@H](O)[C@@H]1C/C=C\\CCCC(=O)OC", "values": [
      {"measurement": "relative potency (PGF2α = 1)", "setting": "Cricetinae gen. sp. [1]", "result": 12.5},
      {"measurement": "relative potency (PGF2α = 1)", "setting": "Gerbillinae", "result": 0.001},
      {"measurement": "relative potency (PGF2α = 1)", "setting": "Cricetinae gen. sp. [2]", "result": 0.28}
    ]},
    {"smiles": "CCCCC[C@@H](O)/C=C/[C@@]1(F)[C@H](O)C[C@H](O)[C@@H]1C/C=C\\CCCC(=O)OC", "values": [
      {"measurement": "relative potency (PGF2α = 1)", "setting": "Cricetinae gen. sp. [1]", "result": 1},
      {"measurement": "relative potency (PGF2α = 1)", "setting": "Gerbillinae", "result": 0.011},
      {"measurement": "relative potency (PGF2α = 1)", "setting": "Cricetinae gen. sp. [2]", "result": 0.022}
    ]}
  ]
}
